Calls of active or inactive are those of the source. The rule behind the calls is not given here.
Experiments:
[1] = system: Mus musculus; assay: Antiamnesic activity in Albino LACA mouse assessed as decrease in scopolamine-induced increase in escape latency time administered intraperitoneally 5 mins post scopolamine challenge for 35 mins by Morris water maze test; assay type: functional, organism-based
Outline: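 Mice of either sex, 25-35 g, housed in groups of five. […] Water maze: water 30 cm deep at 28 ± 2 °C, 5 days, 90 s maximum per trial, then a 90 s probe trial. Read-out is escape latency; n = 5, mean ± SEM.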

[2] = biological target: T1, Acetylcholinesterase (Mus musculus, UniProt P21836); assay: biochemical; assay type: tissue-based, LACA, Brain
T1 sequence (P21836 whole entry): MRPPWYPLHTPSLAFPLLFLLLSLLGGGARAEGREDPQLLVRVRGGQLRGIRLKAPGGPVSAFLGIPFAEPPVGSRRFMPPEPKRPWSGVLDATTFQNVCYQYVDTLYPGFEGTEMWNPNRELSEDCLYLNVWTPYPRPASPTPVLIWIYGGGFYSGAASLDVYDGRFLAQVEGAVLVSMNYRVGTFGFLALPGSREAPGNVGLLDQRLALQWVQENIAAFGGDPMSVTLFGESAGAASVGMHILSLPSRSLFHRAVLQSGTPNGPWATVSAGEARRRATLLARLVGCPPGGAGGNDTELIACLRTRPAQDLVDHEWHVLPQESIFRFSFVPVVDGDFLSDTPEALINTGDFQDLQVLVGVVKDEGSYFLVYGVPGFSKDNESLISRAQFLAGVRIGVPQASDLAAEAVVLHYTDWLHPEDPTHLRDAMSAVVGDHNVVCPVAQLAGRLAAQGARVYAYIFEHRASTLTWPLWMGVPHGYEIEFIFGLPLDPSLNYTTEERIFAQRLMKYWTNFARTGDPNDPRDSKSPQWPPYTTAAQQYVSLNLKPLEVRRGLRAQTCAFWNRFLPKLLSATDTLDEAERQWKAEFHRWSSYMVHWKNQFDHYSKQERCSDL

[3] = system: Mus musculus; assay: Antiamnesic activity in Albino LACA mouse assessed as scopolamine-induced increase in escape latency time administered intraperitoneally 5 mins post scopolamine challenge for 35 mins by Morris water maze test (reference value: 49.35 +/- 2.21 secs); assay type: functional
Outline: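 LACA albino mice, 25-35 g, either sex, housed five per group. Scopolamine 0.5 mg/kg i.p. or saline given 35 min before training, then vehicle (0.25% CMC suspension) or compound 1 mg/kg i.p. 5 min later. Water maze at 30 cm depth, 28 ± 2 °C, training over 5 days, 90 s maximum per trial, probe trial 90 s. Escape latency recorded, mean of 5 mice.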

COc1ccc(CCNCCCOc2cc(=O)oc3ccccc23)cc1OC
Activity [1]: Active
IC50 [2]: 47.1 µM

O=c1cc(OCCCN2CCN(c3ccccc3F)CC2)c2ccccc2o1
Time [3]: 11.8 s
Activity [1]: Active
IC50 [2]: 5.2 µM

O=c1cc(OCCCN2CCN(c3ccccc3)CC2)c2ccccc2o1
Time [3]: 8.05 s
Activity [1]: Active
IC50 [2]: 2.42 µM

O=c1cc(OCCCN2CCN(c3ncccn3)CC2)c2ccccc2o1
Time [3]: 13.98 s
Activity [1]: Active
IC50 [2]: 21.6 µM

O=C(NCCc1ccccc1)Oc1cc(=O)oc2ccccc12
Activity [1]: Active
IC50 [2]: 83.4 µM

O=c1cc(OCCCCN2CCN(c3ncccn3)CC2)c2ccccc2o1
Activity [1]: Active
IC50 [2]: 34.8 µM

O=c1cc(OCCCN2CCC(Cc3ccccc3)CC2)c2ccccc2o1
Activity [1]: Active
IC50 [2]: 11.4 µM

O=c1cc(OCCCNCCc2ccccc2)c2ccccc2o1
Activity [1]: Active
IC50 [2]: 66.9 µM

O=C(Oc1cc(=O)oc2ccccc12)N1CCN(c2ccccc2)CC1
Activity [1]: Active
IC50 [2]: 74.8 µM

O=c1cc(OCCCCN2CCN(c3ccccc3)CC2)c2ccccc2o1
Activity [1]: Active
IC50 [2]: 14.9 µM

O=c1cc(OCCCN2CCN(c3ccccn3)CC2)c2ccccc2o1
Activity [1]: Active
IC50 [2]: 16.1 µM

O=c1cc(OCCCN2CCN(c3ccc(F)cc3)CC2)c2ccccc2o1
Activity [1]: Active
IC50 [2]: 9.5 µM

O=c1cc(OCCCCN2CCN(c3ccccc3F)CC2)c2ccccc2o1
Activity [1]: Active
IC50 [2]: 29.7 µM

O=c1cc(OCCCCN2CCN(c3ccccn3)CC2)c2ccccc2o1
Activity [1]: Active
IC50 [2]: 37.5 µM

Reference: ChEMBL document CHEMBL4431342, “Coumarin derivatives as potential inhibitors of acetylcholinesterase: Synthesis, molecular docking and biological studies” (Bioorg Med Chem, 2016)
